Results on seven compounds are retold here after ChEMBL document CHEMBL1144541, “Antinociceptive and antiinflammatory activities and QSAR studies on 2-substituted-4,5-diphenyl-1H-imidazoles” (2007).

The subject of one assay is Mus musculus. In words: Antinociceptive activity in ip dosed Swiss albino mouse assessed as latency time after 60 mins by tail flick method. It counts as functional.
Conditions: not given
In outline: (§1)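 Swiss albino mice (20–25 g) received compounds ip at 9.5–12.58 mg/kg in 0.2% Tween suspension. Tail-flick latency to radiant heat was measured, with stimulus intensity set to give a 3–4 s baseline. Readings were taken just before injection and at 15, 30, 60 and 120 min after. Significance was assessed by Student's t test.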
As to `C=CCc1nc(-c2ccccc2)c(-c2ccccc2)[nH]1`, the Activity is 4.27 s.
`Fc1ccc(-c2nc(-c3ccccc3)c(-c3ccccc3)[nH]2)cc1`: the Activity turned out to be 8.92 s.
As for `Ic1ccc(-c2nc(-c3ccccc3)c(-c3ccccc3)[nH]2)cc1`, the Activity was 5.89 s.
Same read-out and setting: next, `c1ccc(-c2nc[nH]c2-c2ccccc2)cc1`: 4.01 s; `COc1ccccc1-c1nc(-c2ccccc2)c(-c2ccccc2)[nH]1`: 7.64 s.
Still for that read-out and setting: then `COc1ccc(-c2nc(-c3ccccc3)c(-c3ccccc3)[nH]2)cc1`, with 9.17 s.

For the next assay, the system named is Mus musculus. In words: Antinociceptive activity in ip dosed Swiss albino mouse assessed as latency time after 15 mins by tail flick method. The class given is functional.
Conditions: not given
In outline:
as §1
On to `C=CCc1nc(-c2ccccc2)c(-c2ccccc2)[nH]1`, for which the Activity was 4.02 s.
Still for that read-out and setting: next, `Fc1ccc(-c2nc(-c3ccccc3)c(-c3ccccc3)[nH]2)cc1`: 4.87 s.
The same measure, in the same setting: then `Ic1ccc(-c2nc(-c3ccccc3)c(-c3ccccc3)[nH]2)cc1`, with 4.26 s; and `c1ccc(-c2nc[nH]c2-c2ccccc2)cc1`, with 3.92 s; and `COc1ccccc1-c1nc(-c2ccccc2)c(-c2ccccc2)[nH]1`, with 4.21 s.
In the case of `COc1ccc(-c2nc(-c3ccccc3)c(-c3ccccc3)[nH]2)cc1`, the Activity was 4.98 s.

The next assay has as its system Mus musculus. Briefly: Antinociceptive activity in ip dosed Swiss albino mouse assessed as latency time after 60 mins by hot plate method.
Conditions: not given
It counts as functional. In outline:
(§2)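 Swiss albino mice (20–25 g) were housed 7 days at 30 ± 1 °C before testing, in groups of six. Compounds were given ip at 9.5–12.58 mg/kg as a 0.2% Tween suspension. Mice were placed on a 55 ± 0.5 °C hot plate before dosing and at 15, 30, 60 and 120 min after dosing, with a 15 s cut-off. Significance was assessed by Student's t test.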
Regarding `C=CCc1nc(-c2ccccc2)c(-c2ccccc2)[nH]1`, the Activity was determined as 5.33 s.
On the same count and under the same terms, next, `Fc1ccc(-c2nc(-c3ccccc3)c(-c3ccccc3)[nH]2)cc1`: 9.33 s.
`Ic1ccc(-c2nc(-c3ccccc3)c(-c3ccccc3)[nH]2)cc1`: the Activity worked out at 6.18 s.
On the same count and under the same terms, next, `c1ccc(-c2nc[nH]c2-c2ccccc2)cc1`: 5.05 s; `COc1ccccc1-c1nc(-c2ccccc2)c(-c2ccccc2)[nH]1`: 8.65 s.
With `COc1ccc(-c2nc(-c3ccccc3)c(-c3ccccc3)[nH]2)cc1`, the Activity is given as 9.67 s.

The test system of the next assay is Mus musculus. In words: Antinociceptive activity in ip dosed Swiss albino mouse assessed as latency time after 120 mins by tail flick method. It counts as functional.
Conditions: not given
In outline:
as §1
On to `C=CCc1nc(-c2ccccc2)c(-c2ccccc2)[nH]1`, for which the Activity turned out to be 4.29 s.
On the same count and under the same terms, then `Fc1ccc(-c2nc(-c3ccccc3)c(-c3ccccc3)[nH]2)cc1`, with 10.67 s; and `Ic1ccc(-c2nc(-c3ccccc3)c(-c3ccccc3)[nH]2)cc1`, with 6.5 s.
Same read-out and setting: then `c1ccc(-c2nc[nH]c2-c2ccccc2)cc1`, with 4.02 s; and `COc1ccccc1-c1nc(-c2ccccc2)c(-c2ccccc2)[nH]1`, with 9.23 s; and `COc1ccc(-c2nc(-c3ccccc3)c(-c3ccccc3)[nH]2)cc1`, with 10.83 s.

A further assay deals with Mus musculus. In words: Antinociceptive activity in ip dosed Swiss albino mouse assessed as latency time after 15 mins by hot plate method. It counts as functional.
Conditions: not given
The gist of the method:
as §2
In the case of `C=CCc1nc(-c2ccccc2)c(-c2ccccc2)[nH]1`, the Activity was determined as 5.08 s.
On the same count and under the same terms, next, `Fc1ccc(-c2nc(-c3ccccc3)c(-c3ccccc3)[nH]2)cc1`: 4.93 s; `Ic1ccc(-c2nc(-c3ccccc3)c(-c3ccccc3)[nH]2)cc1`: 4.64 s.
`c1ccc(-c2nc[nH]c2-c2ccccc2)cc1`: the Activity turned out to be 4.83 s.
Same read-out and setting: next, `COc1ccccc1-c1nc(-c2ccccc2)c(-c2ccccc2)[nH]1`: 4.94 s; `COc1ccc(-c2nc(-c3ccccc3)c(-c3ccccc3)[nH]2)cc1`: 5.02 s.

The test system of the next assay is Mus musculus. In words: Antinociceptive activity in ip dosed Swiss albino mouse assessed as latency time by tail flick method. The class given is functional.
Conditions: not given
The gist of the method: as §1
In the case of `C=CCc1nc(-c2ccccc2)c(-c2ccccc2)[nH]1`, the Activity was determined as 3.98 s.
Still for that read-out and setting: next, `Fc1ccc(-c2nc(-c3ccccc3)c(-c3ccccc3)[nH]2)cc1`: 4.55 s; `Ic1ccc(-c2nc(-c3ccccc3)c(-c3ccccc3)[nH]2)cc1`: 4.16 s; `c1ccc(-c2nc[nH]c2-c2ccccc2)cc1`: 3.9 s.
Consider `COc1ccccc1-c1nc(-c2ccccc2)c(-c2ccccc2)[nH]1`, for which the Activity was determined as 4.21 s.
The same measure, in the same setting: next, `COc1ccc(-c2nc(-c3ccccc3)c(-c3ccccc3)[nH]2)cc1`: 4.58 s.

A further assay has as its system Rattus norvegicus. In words: Antiinflammatory activity assessed as reduction of carrageenan-induced paw volume in intraperitoneally dosed Wistar rat after 3 hrs. It counts as functional. Set-up: scale not given: the % may be the effect or the level left.
Conditions: not given
The gist of the method: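 Wistar rats of either sex (120–150 g) were dosed ip with compounds at 9.5–12.58 mg/kg in 0.2% Tween suspension. After 1 h, 0.05 ml of 1.0% w/v carrageenan in 0.9% NaCl was injected into the left hind paw. Paw volume was measured by mercury-displacement plethysmometry before injection and at 1, 2 and 3 h. Percent inhibition of the 3 h swelling was calculated.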
In the case of `C=CCc1nc(-c2ccccc2)c(-c2ccccc2)[nH]1`, the Activity is reported as 32.56%.
Take `Fc1ccc(-c2nc(-c3ccccc3)c(-c3ccccc3)[nH]2)cc1`: the Activity was determined as 79.07%.
Take `Ic1ccc(-c2nc(-c3ccccc3)c(-c3ccccc3)[nH]2)cc1`: the Activity is given as 27.91%.
For `c1ccc(-c2nc[nH]c2-c2ccccc2)cc1`, the Activity was determined as 20.94%.
`COc1ccccc1-c1nc(-c2ccccc2)c(-c2ccccc2)[nH]1`: the Activity stood at 65.12%.
On the same count and under the same terms, next, `COc1ccc(-c2nc(-c3ccccc3)c(-c3ccccc3)[nH]2)cc1`: 86.05%.

Another assay deals with Mus musculus. Briefly: Antinociceptive activity in ip dosed Swiss albino mouse assessed as latency time after 30 mins by tail flick method. The class given is functional.
Conditions: not given
In outline: as §1
Consider `C=CCc1nc(-c2ccccc2)c(-c2ccccc2)[nH]1`, for which the Activity is reported as 4.23 s.
Same read-out and setting: then `Fc1ccc(-c2nc(-c3ccccc3)c(-c3ccccc3)[nH]2)cc1`, with 7.14 s; and `Ic1ccc(-c2nc(-c3ccccc3)c(-c3ccccc3)[nH]2)cc1`, with 5.21 s.
Take `c1ccc(-c2nc[nH]c2-c2ccccc2)cc1`: the Activity is recorded as 4.01 s.
On the same count and under the same terms, next, `COc1ccccc1-c1nc(-c2ccccc2)c(-c2ccccc2)[nH]1`: 5.98 s.
The same measure, in the same setting: then `COc1ccc(-c2nc(-c3ccccc3)c(-c3ccccc3)[nH]2)cc1`, with 7.45 s.

Another assay deals with Mus musculus. In words: Antinociceptive activity in ip dosed Swiss albino mouse assessed as latency time after 30 mins by hot plate method. It counts as functional.
Conditions: not given
In outline:
as §2
On to `C=CCc1nc(-c2ccccc2)c(-c2ccccc2)[nH]1`, for which the Activity was found to be 5.12 s.
The same measure, in the same setting: then `Fc1ccc(-c2nc(-c3ccccc3)c(-c3ccccc3)[nH]2)cc1`, with 7.5 s.
For `Ic1ccc(-c2nc(-c3ccccc3)c(-c3ccccc3)[nH]2)cc1`, the Activity was 5.33 s.
With `c1ccc(-c2nc[nH]c2-c2ccccc2)cc1`, the Activity is listed as 4.83 s.
The same measure, in the same setting: then `COc1ccccc1-c1nc(-c2ccccc2)c(-c2ccccc2)[nH]1`, with 6.89 s; and `COc1ccc(-c2nc(-c3ccccc3)c(-c3ccccc3)[nH]2)cc1`, with 7.89 s.

The test system of another assay is Mus musculus. In words: Antinociceptive activity in ip dosed Swiss albino mouse assessed as latency time after 120 mins by hot plate method. It counts as functional.
Conditions: not given
The gist of the method:
as §2
As for `C=CCc1nc(-c2ccccc2)c(-c2ccccc2)[nH]1`, the Activity turned out to be 5.47 s.
Still for that read-out and setting: then `Fc1ccc(-c2nc(-c3ccccc3)c(-c3ccccc3)[nH]2)cc1`, with 10.83 s; and `Ic1ccc(-c2nc(-c3ccccc3)c(-c3ccccc3)[nH]2)cc1`, with 6.18 s; and `c1ccc(-c2nc[nH]c2-c2ccccc2)cc1`, with 5.2 s.
For `COc1ccccc1-c1nc(-c2ccccc2)c(-c2ccccc2)[nH]1`, the Activity is 9.25 s.
On the same count and under the same terms, next, `COc1ccc(-c2nc(-c3ccccc3)c(-c3ccccc3)[nH]2)cc1`: 10.87 s.

In a further assay the test system is Mus musculus. In words: Antinociceptive activity in ip dosed Swiss albino mouse assessed as latency time by hot plate method. It counts as functional.
Conditions: not given
The gist of the method: as §2
For `C=CCc1nc(-c2ccccc2)c(-c2ccccc2)[nH]1`, the Activity amounted to 4.66 s.
On the same count and under the same terms, then `Fc1ccc(-c2nc(-c3ccccc3)c(-c3ccccc3)[nH]2)cc1`, with 4.78 s; and `Ic1ccc(-c2nc(-c3ccccc3)c(-c3ccccc3)[nH]2)cc1`, with 4.45 s; and `c1ccc(-c2nc[nH]c2-c2ccccc2)cc1`, with 4.66 s.
`COc1ccccc1-c1nc(-c2ccccc2)c(-c2ccccc2)[nH]1`: the Activity is given as 4.9 s.
Still for that read-out and setting: then `COc1ccc(-c2nc(-c3ccccc3)c(-c3ccccc3)[nH]2)cc1`, with 4.87 s.

The subject of another assay is Rattus norvegicus. Briefly: Antiinflammatory activity assessed as reduction of carrageenan-induced paw volume in Wistar rat at 10 mg/kg, ip after 3 hrs. The class given is functional. The settings on record: route intraperitoneal.
For the compound `COc1ccc2c(c1)c(CC(=O)O)c(C)n2C(=O)c1ccc(Cl)cc1` [INDOMETHACIN], the inhibition in vivo at 10 mg/kg amounted to 95.3%.
For `COc1ccc(-c2nc(-c3ccccc3)c(-c3ccccc3)[nH]2)cc1`, the inhibition in vivo at 10 mg/kg stood at 86%.
